Screening data (PubChem BioAssay)
Shown are actives, neighbours in structure and some others; about 4.7% of the full set was active somewhere.
AHR activator = AHR activators, primary screen, cell-based, luminescence, luciferase reporter, human. AHR-responsive luciferase reporter cells. 2.5% of 320,000 active. activation, % at 5 µM; in the data active means activation above about 47%;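 further: 0% = vehicle wells and 100% = reference agonist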
MC4R barr agon = MC4R agonists recruiting beta-arrestin, primary screen, cell-based, luminescence, agonist arm of biased-ligand search. Melanocortin receptor 4 (Homo sapiens), P32245. U2OS MC4R beta-arrestin complementation; percent of melanotan II response, DMSO zero. activation, % at 8.9 µM. 0.98% of 360,000 active;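 active means activation above a per-plate cutoff, the mean activation of sample wells on that plate plus 3 SD, cut at about 8% in these data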
Target sequence (P32245 whole entry, looked up): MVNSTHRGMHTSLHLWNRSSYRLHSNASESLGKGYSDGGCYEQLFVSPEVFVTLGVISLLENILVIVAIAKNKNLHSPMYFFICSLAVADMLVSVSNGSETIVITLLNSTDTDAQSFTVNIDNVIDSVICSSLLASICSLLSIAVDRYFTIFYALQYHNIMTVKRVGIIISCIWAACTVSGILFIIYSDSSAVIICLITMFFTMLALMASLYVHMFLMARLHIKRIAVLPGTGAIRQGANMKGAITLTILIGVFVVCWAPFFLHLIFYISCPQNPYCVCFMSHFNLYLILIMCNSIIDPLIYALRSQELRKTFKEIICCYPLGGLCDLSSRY
MC4R antagonist = MC4R antagonists of cAMP signaling, primary screen, cell-based, TR-FRET, antagonist arm of biased-ligand search; 0.48% of 360,000 active; inhibition, % at 6.5 µM; MC4R-expressing cells, MTII-stimulated cAMP, LANCE TR-FRET; Melanocortin receptor 4 (Homo sapiens), P32245;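 active means inhibition above its plate's cutoff, the mean of tested wells on that plate plus 3 SD, cut at about 29% in these data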;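 further: 0% = Melanotan II alone and 100% = Melanotan II plus saturating MCL0020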
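System: U2OS cells stably expressing human melanocortin 4 receptor (MC4R). Reagent: Melanotan II challenge after compound preincubation. Doses: 6.5 µM. Times: 30-min compound, 1-h challenge, 1-h detection, room temperature. Measured by: TR-FRET with Eu-cAMP and labeled anti-cAMP, 671 nm. Replicates: singlicate.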
FXN GAA850 act = FXN promoter activators, primary screen, cell-based, luciferase luminescence, HEK293 lucGAA850. activation, % at 6 µM. 0.56% of 360,000 active. HEK293 lucGAA850 FXN promoter luciferase reporter, 24 h; percent of 10 µM SAHA response;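 active means activation above the average of all compounds screened plus 3 SD, cutoff fixed separately per campaign, cut at about 7.5% in these data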;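 further: 0% = DMSO wells and 100% = 10 µM SAHA wells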
HTR2A ag = mouse Htr2a agonists via beta-arrestin recruitment, primary screen, cell-based, luminescence. 5-hydroxytryptamine receptor 2A (Mus musculus), P35363. CHO-K1 mHTR2A beta-arrestin complementation; percent of 30 µM serotonin response. activation, % at 7.6 µM. 0.66% of 360,000 active. AID 624169, 2012;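 active means activation above a run cutoff, the mean activation of all tested compounds plus 3 SD, cut at about 14% in these data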;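 further: 0% = plate median of compound wells and 100% = 30 µM serotonin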
AHR act cf = AHR activators, confirmation, cell-based, luminescence, luciferase reporter, human. shares compounds with AHR activator. human cells, AHR-responsive luciferase reporter. activation, % at 9 µM. 87% of 2,300 active; in the data active means activation above about 49%;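 further: HepG2 hepatoma cells carrying a DRE-driven firefly luciferase reporter; 0% = vehicle wells and 100% = reference agonist wells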
PXR act counter = human PXR activators, counter-screen for AHR activator project, cell-based, luciferase luminescence; shares compounds with AHR activator; cell-based PXR reporter; activation, % at 11.6 µM; 88% of 2,300 active; AID 434939, 2010; in the data active means activation above about 11%;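 further: human hepatoma DPX-2 cells expressing full-length human PXR; 0% = DMSO and 100% = reference agonist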
The depositor's hits bear a star; . = not tested or not shown.

SMILES | AHR activator | MC4R barr agon | MC4R antagonist | FXN GAA850 act | HTR2A ag | AHR act cf | PXR act counter
CN(Cc1ccco1)C(=O)[C@H](Cc1ccccc1)NC(=O)CC[C@H]1O[C@@H](n2ccc(=O)[nH]c2=O)[C@H](O)[C@@H]1O | . | . | . | . | 1 | . | .
COc1cccc(C(=O)NC2=NCCS2)c1 | 133* | -1 | -2 | 3 | 2 | 55* | 13*
CC1(C(=O)NCc2ccccc2)CCC(=O)N1C1CCN(Cc2ccccc2)CC1 (stereo not given) | . | . | . | . | -5 | . | .
Cc1ccc(NCC(=O)N/N=C/c2c[nH]c3ccccc23)cc1 | 158* | 1 | 11 | 2 | -7 | 111* | 19*
CC(=O)Nc1cccc(-c2csc(Nc3ccccn3)n2)c1 | 85* | 0 | 1 | 3 | 7 | 74* | 8
COc1ccc(CNC(=O)C(C)Sc2nc3ccccc3c(=O)n2CC2CCCO2)cc1 (stereo not given) | 2 | 1 | 7 | 0 | 4 | . | .
Cc1cccc(N=N/C(=C\O)C(=O)c2ccc(Br)cc2)c1 | 17 | 1 | 8 | -2 | -1 | . | .
Cc1cc(C)n2nc(N)c(N=Nc3ccc(Cl)cc3)c2n1 | 109* | 0 | -3 | 1 | -4 | 98* | 31*
Cc1nc(C)c(-c2csc(Nc3ccc(N)cc3)n2)s1 | 127* | -1 | -6 | 5 | -3 | 22 | 19*
O=c1c(-c2ccco2)[n+]([O-])c2ccccc2n1OCc1ccccc1F | 9 | -1 | -12 | -1 | -3 | . | .
Cc1cc(-c2ccccc2)nc(N2CCN(c3ccccn3)CC2)n1 | 81* | -1 | 3 | 2 | -3 | 93* | 19*
Cc1cccc(C)c1NC(=O)C(C1CC1)n1c(-c2ccc(C(F)(F)F)cc2)nc2ccccc21 (stereo not given) | . | . | . | . | 4 | . | .
CC(C)(C)c1ccc(C(=O)Nc2nnc(Cc3c[nH]c4ccccc34)s2)cc1 | 90* | 8.3* | 9 | 2 | 5 | 88* | 14*
O=C(Nc1ccccc1C(=O)N/N=C/c1ccncc1)c1ccccc1 | 101* | -2 | 5 | 6 | 6 | 41 | 37*
CC(=O)Nc1c(C(=O)Nc2ccc3c(c2)OCO3)oc2ccccc12 | 113* | -2 | 2 | 5 | 7 | 147* | 35*
CC(C)n1c(CNC(=O)c2ccccc2F)nnc1SCC(=O)c1ccc(F)cc1 | . | 0 | 6 | 0 | 8 | . | .
O=C1c2cccc3cccc(c23)C(=O)N1CCN1CCN(C(=S)Nc2ccc(Cl)cc2)CC1 | 97* | -3 | 2 | 3 | -1 | 110* | 65*
O=C(c1ccc(-c2nc3ccccc3s2)o1)N1CCN(c2ccccc2O)CC1 | 89* | -1 | 21 | 1 | 5 | 85* | 37*
CC(C)(C)OC(=O)N1CCN(C(=O)c2[nH]cnc2C(=O)Nc2nccs2)CC1 | 9 | 0 | -2 | 1 | 3 | . | .
C[C@@H](NC(=O)Cn1cnc2c(NCc3ccccc3)ncnc21)c1cccc2ccccc12 | . | -2 | 4 | -1 | -1 | . | .
Nc1ccc(S(=O)(=O)NN=CC=Cc2ccccc2[N+](=O)[O-])cc1 | . | -1 | -3 | -2 | -6 | . | .
CCOc1ccc(-c2nc(N)nc(C)c2-c2ccc(Cl)cc2)c(O)c1 | 90* | 4 | 15 | 0 | 2 | 79* | 39*
COc1ccc(C(=O)Nc2nc(C)c3cc4c(cc3n2)OCO4)cc1 | 39 | 0 | 5 | -2 | -1 | . | .
Cc1ccc2c(C)c(C(=O)N3CCN(c4cnccn4)CC3)oc2c1C | 92* | -3 | 5 | 2 | 3 | 114* | 25*
CC(C)C(=O)Nc1ccc(Cl)cc1-c1nc2ccccc2[nH]c1=O | 79* | -2 | 4 | 0 | -2 | 76* | 12*
CCn1c(-c2sc(-c3ccccc3)nc2C)n[nH]c1=S | 81* | -4 | 9 | 3 | 4 | 119* | 19*
